The source made the active and inactive calls. The rule behind the calls is not given here.
Assays:
[1] = molecular target: T1, Protein cereblon/Histone-lysine N-methyltransferase EZH2 (Homo sapiens) (UniProt Q15910+Q96SW2); assay: PROTAC activity at CRBN E3 ligase/EZH2 in PRC2 complex in human WSUDLCL2 cells assessed as induction of EED degradation at up to 10 uM incubated for 72 hrs by Western blot analysis; format: cell-based; settings: dose microM <=10, time 72.0 hrs
[2] = molecular target: T1, Protein cereblon/Histone-lysine N-methyltransferase EZH2 (Homo sapiens); assay: PROTAC activity at CRBN E3 ligase/EZH2 in PRC2 complex in human WSUDLCL2 cells assessed as reduction in H3K27me3 level incubated for 72 hrs by Western blot analysis; format: cell-based; settings: dose 0-10 µM
[3] = molecular target: T1, Protein cereblon/Histone-lysine N-methyltransferase EZH2 (Homo sapiens); assay: PROTAC activity at CRBN E3 ligase/EZH2 in PRC2 complex in human WSUDLCL2 cells assessed as reduction in H3K27me3 level at 1 uM incubated for 48 hrs by Western blot analysis; format: cell-based
Method in brief: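 WSU-DLCL-2 cells treated 48 h (1 μM for the single-concentration screen), lysed; SDS-PAGE, nitrocellulose transfer, 5% milk block, primary antibody 4 °C overnight, chemiluminescence. Bands quantified by densitometry, normalized to GAPDH, expressed relative to DMSO-treated cells; mean ± SD of three independent experiments, t-test.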

[4] = molecular target: T1, Protein cereblon/Histone-lysine N-methyltransferase EZH2 (Homo sapiens); assay: PROTAC activity at CRBN E3 ligase/EZH2 in PRC2 complex in human WSUDLCL2 cells assessed as induction of EZH2 degradation incubated for 72 hrs by Western blot analysis; format: cell-based; settings: dose 0-10 µM
[5] = molecular target: Histone-lysine N-methyltransferase EZH2 (Homo sapiens, UniProt Q15910); format: cell-based, Sf9
[6] = molecular target: T1, Protein cereblon/Histone-lysine N-methyltransferase EZH2 (Homo sapiens); assay: PROTAC activity at CRBN E3 ligase/EZH2 in PRC2 complex in human WSUDLCL2 cells assessed as induction of SUZ12 degradation at up to 10 uM incubated for 72 hrs by Western blot analysis; format: cell-based; settings: dose microM <=10, time 72.0 hrs
MDA-MB-468 [7] = assay: Downregulation of […] mRNA expression in human MDA-MB-468 cells at 10 uM incubated for 48 hrs by qRT-PCR analysis; format: functional, cell-based
Method in brief: (§1)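 Cells treated 48 h. Total RNA extracted with Trizol, reverse-transcribed, and SYBR RT-qPCR run: 95 °C 30 s, then 40 cycles of 95 °C 6 s and 60 °C 20 s. mRNA normalized to the DMSO-treated group. Mean SD of three independent experiments, t-test versus DMSO.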

A549 [8] = assay: Downregulation of CHEK1 mRNA expression in human A549 cells at 10 uM incubated for 48 hrs by qRT-PCR analysis; format: functional, cell-based; method in brief: as §1
NCI-H1299 [9] = assay: Downregulation of CHEK1 mRNA expression in human NCI-H1299 cells at 10 uM incubated for 48 hrs by qRT-PCR analysis; format: functional, cell-based; method in brief: as §1
NCI-H1299 [10] = assay: Antiproliferative activity against human NCI-H1299 cells harboring SWI/SNF mutant assessed as inhibition of cell growth at 10 uM treated for 9 days by optical microscopic analysis; format: functional, cell-based; settings: time 9.0 day
Method in brief: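 Cells seeded at 5 × 10³ per well, grown 24 h, then exposed to compound at 10 μM for 9 days with medium refreshed. Cells were photographed and counted on days 1, 3, 5, 7 and 9. For lines 1-2, EZH2-targeting or control shRNA was induced in the cells. Mean SD of three independent experiments; t-test against control.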

NCI-H1299 [11] = assay: Downregulation of ARL6IP mRNA expression in human NCI-H1299 cells at 10 uM incubated for 48 hrs by qRT-PCR analysis; format: functional, cell-based; method in brief: as §1
NCI-H1299 [12] = assay: Downregulation of CENPK mRNA expression in human NCI-H1299 cells at 10 uM incubated for 48 hrs by qRT-PCR analysis; format: functional, cell-based; method in brief: as §1
A549 [13] = assay: Downregulation of TACC3 mRNA expression in human A549 cells at 10 uM incubated for 48 hrs by qRT-PCR analysis; format: functional, cell-based; method in brief: as §1
NCI-H1299 [14] = assay: Downregulation of CEP76 mRNA expression in human NCI-H1299 cells at 10 uM incubated for 48 hrs by qRT-PCR analysis; format: functional, cell-based; method in brief: as §1
NCI-H1299 [15] = assay: Downregulation of […] mRNA expression in human NCI-H1299 cells at 10 uM incubated for 48 hrs by qRT-PCR analysis; format: functional, cell-based; method in brief: as §1
MDA-MB-468 [16] = assay: Downregulation of TACC3 mRNA expression in human MDA-MB-468 cells at 10 uM incubated for 48 hrs by qRT-PCR analysis; format: functional, cell-based; method in brief: as §1
A549 [17] = assay: Downregulation of CEP76 mRNA expression in human A549 cells at 10 uM incubated for 48 hrs by qRT-PCR analysis; format: functional, cell-based; method in brief: as §1
MDA-MB-468 [18] = assay: Downregulation of CHEK1 mRNA expression in human MDA-MB-468 cells at 10 uM incubated for 48 hrs by qRT-PCR analysis; format: functional, cell-based; method in brief: as §1
A549 [19] = assay: Downregulation of […] mRNA expression in human A549 cells at 10 uM incubated for 48 hrs by qRT-PCR analysis; format: functional, cell-based; method in brief: as §1
A549 [20] = assay: Downregulation of ARL6IP mRNA expression in human A549 cells at 10 uM incubated for 48 hrs by qRT-PCR analysis; format: functional, cell-based; method in brief: as §1
MDA-MB-468 [21] = assay: Downregulation of CEP76 mRNA expression in human MDA-MB-468 cells at 10 uM incubated for 48 hrs by qRT-PCR analysis; format: functional, cell-based; method in brief: as §1
MDA-MB-468 [22] = assay: Downregulation of ARL6IP mRNA expression in human MDA-MB-468 cells at 10 uM incubated for 48 hrs by qRT-PCR analysis; format: functional, cell-based; method in brief: as §1
NCI-H1299 [23] = assay: Downregulation of TACC3 mRNA expression in human NCI-H1299 cells at 10 uM incubated for 48 hrs by qRT-PCR analysis; format: functional, cell-based; method in brief: as §1
[24] = molecular target: T1, Protein cereblon/Histone-lysine N-methyltransferase EZH2 (Homo sapiens); assay: PROTAC activity at CRBN E3 ligase/EZH2 in PRC2 complex in human WSUDLCL2 cells assessed as induction of EZH2 degradation at up to 10 uM incubated for 72 hrs by Western blot analysis; format: cell-based; settings: dose microM <=10, time 72.0 hrs
[25] = molecular target: T1, Protein cereblon/Histone-lysine N-methyltransferase EZH2 (Homo sapiens); assay: PROTAC activity at CRBN E3 ligase/EZH2 in PRC2 complex in human WSUDLCL2 cells assessed as reduction in H3K27me3 level at up to 10 uM incubated for 72 hrs by Western blot analysis; format: cell-based; settings: dose microM <=10, time 72.0 hrs
A549 [26] = assay: Downregulation of CENPK mRNA expression in human A549 cells at 10 uM incubated for 48 hrs by qRT-PCR analysis; format: functional, cell-based; method in brief: as §1
WSUDLCL2 = assay: Antiproliferative activity against human WSUDLCL2 cells harboring EZH2-Y641F mutant assessed as inhibition of cell growth at 10 uM incubated for 9 days by optical microscopic analysis; format: functional, cell-based; settings: time 9.0 day
Method in brief: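 WSU-DLCL-2 cells seeded at 5 × 10³ per well, incubated 24 h, then exposed to 10 μM compound for 9 days with medium refreshed. Cells photographed and counted on days 1, 3, 5, 7 and 9. Mean SD of three independent experiments, t-test versus DMSO.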

MDA-MB-468 [27] = assay: Downregulation of CENPK mRNA expression in human MDA-MB-468 cells at 10 uM incubated for 48 hrs by qRT-PCR analysis; format: functional, cell-based; method in brief: as §1

T1 sequence (Q15910 whole entry, looked up): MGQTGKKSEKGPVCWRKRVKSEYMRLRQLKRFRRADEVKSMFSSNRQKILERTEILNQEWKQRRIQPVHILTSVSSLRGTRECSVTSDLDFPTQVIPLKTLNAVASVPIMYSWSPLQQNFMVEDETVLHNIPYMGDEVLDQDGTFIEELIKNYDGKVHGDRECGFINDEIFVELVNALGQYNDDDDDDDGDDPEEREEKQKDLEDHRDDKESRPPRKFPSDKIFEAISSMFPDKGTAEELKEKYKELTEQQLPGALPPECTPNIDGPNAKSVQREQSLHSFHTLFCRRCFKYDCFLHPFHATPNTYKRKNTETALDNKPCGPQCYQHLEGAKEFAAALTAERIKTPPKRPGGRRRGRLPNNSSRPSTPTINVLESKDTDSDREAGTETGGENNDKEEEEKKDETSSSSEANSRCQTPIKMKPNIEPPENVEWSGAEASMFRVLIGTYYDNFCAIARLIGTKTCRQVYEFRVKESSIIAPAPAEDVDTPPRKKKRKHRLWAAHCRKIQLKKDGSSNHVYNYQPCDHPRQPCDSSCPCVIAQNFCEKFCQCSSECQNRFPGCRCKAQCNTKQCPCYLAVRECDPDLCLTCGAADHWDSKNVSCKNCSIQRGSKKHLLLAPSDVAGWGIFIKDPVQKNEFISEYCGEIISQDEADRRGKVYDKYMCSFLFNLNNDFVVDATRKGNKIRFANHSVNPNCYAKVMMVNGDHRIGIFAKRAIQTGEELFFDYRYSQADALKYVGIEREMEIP
T1 sequence (Q96SW2 whole entry, looked up): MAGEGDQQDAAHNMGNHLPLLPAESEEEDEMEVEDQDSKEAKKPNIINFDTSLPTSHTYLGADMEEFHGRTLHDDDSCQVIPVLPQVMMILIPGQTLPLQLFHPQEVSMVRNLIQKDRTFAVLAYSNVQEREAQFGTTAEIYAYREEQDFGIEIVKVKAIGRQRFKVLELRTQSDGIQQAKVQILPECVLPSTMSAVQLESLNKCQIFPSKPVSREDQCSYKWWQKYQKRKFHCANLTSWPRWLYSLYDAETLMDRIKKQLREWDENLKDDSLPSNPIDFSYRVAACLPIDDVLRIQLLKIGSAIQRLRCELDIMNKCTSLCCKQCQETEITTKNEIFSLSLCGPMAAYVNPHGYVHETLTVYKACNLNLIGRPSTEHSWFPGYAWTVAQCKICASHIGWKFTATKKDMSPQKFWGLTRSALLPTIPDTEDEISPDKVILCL
Histone-lysine N-methyltransferase EZH2, sequence (Q15910 whole entry): as the sequence (Q15910 whole entry, looked up) above

`CC[C@H](C)n1cc(C)c2c(C(=O)NCc3c(C)cc(C)[nH]c3=O)cc(-c3ccc(N4CCN(CCCCCCCCCCCCOc5cccc6c5C(=O)N(C5CCC(=O)NC5=O)C6=O)CC4)nc3)cc21` (stereo not given in full) was tested. Which Activity [1] did it give?
Its Activity is “Active”.

What about the Activity [2] of the same molecule?
Its Activity is “Dose-Dependent Effect”.

What about the Activity [3] of the same molecule?
Its Activity is “Active”.

And the Activity [4]?
The Activity was “Dose-Dependent Effect”.

And the IC50 [5]?
Its IC50 is 61 nM.

What about the Activity [6] of the same molecule?
The Activity was “Active”.

For `CC[C@H](C)n1cc(C)c2c(C(=O)NCc3c(C)cc(C)[nH]c3=O)cc(-c3ccc(N4CCNCC4)nc3)cc21`, which Activity (MDA-MB-468 [7]) is on record?
The Activity was “inactive”.

And the Activity (A549 [8])?
Its Activity is “inactive”.

And the Activity (NCI-H1299 [9])?
Its Activity is “inactive”.

What about the Activity (NCI-H1299 [10]) of the same molecule?
Its Activity is “inactive”.

And the Activity (NCI-H1299 [11])?
The Activity was “inactive”.

What about the Activity (NCI-H1299 [12]) of the same molecule?
The Activity was “inactive”.

And the Activity (A549 [13])?
The Activity was “inactive”.

What about the Activity (NCI-H1299 [14]) of the same molecule?
The Activity was “inactive”.

What about the Activity (NCI-H1299 [15]) of the same molecule?
The Activity was “inactive”.

And the Activity (MDA-MB-468 [16])?
The Activity was “inactive”.

And the Activity (A549 [17])?
The Activity was “inactive”.

And the Activity [1]?
The Activity was “inactive”.

What about the Activity (MDA-MB-468 [18]) of the same molecule?
Its Activity is “inactive”.

And the Activity (A549 [19])?
Its Activity is “inactive”.

And the Activity (A549 [20])?
Its Activity is “inactive”.

What about the Activity (MDA-MB-468 [21]) of the same molecule?
The Activity was “inactive”.

And the Activity (MDA-MB-468 [22])?
Its Activity is “inactive”.

What about the Activity (NCI-H1299 [23]) of the same molecule?
Its Activity is “inactive”.

And the Activity [24]?
The Activity was “inactive”.

What about the Activity [25] of the same molecule?
Its Activity is “Active”.

What about the Activity (A549 [26]) of the same molecule?
Its Activity is “inactive”.

What about the Activity (WSUDLCL2) of the same molecule?
The Activity was “Active”.

What about the Activity [6] of the same molecule?
The Activity was “inactive”.

What about the Activity (MDA-MB-468 [27]) of the same molecule?
Its Activity is “inactive”.
